In data set [1] the test system is HeLa. Description: Cytotoxicity against human HeLa cells 10 uM after 24 hrs by MTS assay. The class given is cell-based. The gist of the method:
(§1)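 HeLa cells at ~80% confluence, uninfected, exposed to 1–100 μM PPMO or water (mock) in serum-free DMEM-F-12 (1:1) for 24 h. MTS reagent was added for 4 h and absorbance read at 492 nm. Viability was expressed as percent of water-treated cells (set to 100%), averaged over 12 wells.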
(In general: Formazan colour is commonly taken as a measure of viable cells.)

The test system of a further data set is Vero. Description: Cytotoxicity against African green monkey Vero cells at 10 uM after 24 hrs by MTS assay. It is filed as cell-based. The following applies: chlorocebus sabaeus.
For another data set, the system named is SK-N-MC. Description: Cytotoxicity against human SK-N-MC cell at 10 uM after 24 hrs by MTS assay. The class given is cell-based.
Data set [2] relates to HeLa. Description: Cytotoxicity against human HeLa cells at 10 uM by MTS assay. It is filed as cell-based. The gist of the method: as §1
In the next data set the test system is Poliovirus 1. Description: Antiviral activity against Human poliovirus type 1 infected in Human HeLa cell assessed as inhibition of translation at 10 ug/ml by luciferase reporter gene assay. The class given is functional, organism-based. The gist of the method:
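In-cell translation control: HeLa cells electroporated with 20 μg PV1-Luc replicon RNA were placed in medium with 10 μg/ml puromycin at 37°C in 5% CO2. Luciferase in lysates was read by luminometer at hourly time points after transfection. Two experiments were averaged.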
(In general: A reporter such as luciferase makes a cellular process visible.)

SMILES strings stand for the structures. Activity calls are given as the source filed them. The calls are words filed in the database; no cut-off is given here.

For `Cc1cn([C@H]2CN(P(=O)(OC[C@@H]3CN(P(=O)(OC[C@@H]4CN(P(=O)(OC[C@@H]5CN(P(=O)(OC[C@@H]6CN(P(=O)(OC[C@@H]7CN(P(=O)(OC[C@@H]8CN(P(=O)(OC[C@@H]9CN(P(=O)(OC[C@@H]%10CN(P(=O)(OC[C@@H]%11CN(P(=O)(OC[C@@H]%12CN(P(=O)(OC[C@@H]%13CN(P(=O)(OC[C@@H]%14CN(P(=O)(OC[C@@H]%15CN(P(=O)(OC[C@@H]%16CN(P(=O)(OC[C@@H]%17CN(P(=O)(OC[C@@H]%18CN(P(=O)(OC[C@@H]%19CNC[C@H](n%20cnc%21c(=O)[nH]c(N)nc%21%20)O%19)N(C)C)C[C@H](n%19ccc(N)nc%19=O)O%18)N(C)C)C[C@H](n%18cnc%19c(N)ncnc%19%18)O%17)N(C)C)C[C@H](n%17cc(C)c(=O)[nH]c%17=O)O%16)N(C)C)C[C@H](n%16cc(C)c(=O)[nH]c%16=O)O%15)N(C)C)C[C@H](n%15cnc%16c(=O)[nH]c(N)nc%16%15)O%14)N(C)C)C[C@H](n%14ccc(N)nc%14=O)O%13)N(C)C)C[C@H](n%13cnc%14c(=O)[nH]c(N)nc%14%13)O%12)N(C)C)C[C@H](n%12ccc(N)nc%12=O)O%11)N(C)C)C[C@H](n%11cnc%12c(=O)[nH]c(N)nc%12%11)O%10)N(C)C)C[C@H](n%10cc(C)c(=O)[nH]c%10=O)O9)N(C)C)C[C@H](n9cc(C)c(=O)[nH]c9=O)O8)N(C)C)C[C@H](n8ccc(N)nc8=O)O7)N(C)C)C[C@H](n7cnc8c(N)ncnc87)O6)N(C)C)C[C@H](n6cnc7c(=O)[nH]c(N)nc76)O5)N(C)C)C[C@H](n5cnc6c(=O)[nH]c(N)nc65)O4)N(C)C)C[C@H](n4ccc(N)nc4=O)O3)N(C)C)C[C@@H](COP(=O)(N(C)C)N3C[C@@H](COP(=O)(N(C)C)N4C[C@@H](COP(=O)(N(C)C)N5CCN(C(=O)CCNC(=O)CCCCCNC(=O)[C@H](CCCNC(=N)N)NC(=O)CCCCCNC(=O)[C@H](CCCNC(=N)N)NC(=O)[C@H](CCCNC(=N)N)NC(=O)CCCCCNC(=O)[C@H](CCCNC(=N)N)NC(=O)[C@H](CCCNC(=N)N)NC(=O)CCCCCNC(=O)[C@H](CCCNC(=N)N)NC(=O)[C@H](CCCNC(=N)N)NC(=O)CCCCCNC(=O)[C@@H](N)CCCNC(=N)N)CC5)O[C@@H](n5ccc(N)nc5=O)C4)O[C@@H](n4ccc(N)nc4=O)C3)O2)c(=O)[nH]c1=O` (stereo not given in full), the Activity entry in the data set with HeLa [1] is “Toxic”; in the data set on Vero it was “Non-toxic”; in the data set with SK-N-MC, “Non-toxic”; in the data set with HeLa [2], “Non-toxic”. In addition, the result with Poliovirus 1 was inactive.
With `Cc1cn([C@H]2CNC[C@@H](COP(=O)(N(C)C)N3C[C@@H](COP(=O)(N(C)C)N4C[C@@H](COP(=O)(N(C)C)N5C[C@@H](COP(=O)(N(C)C)N6C[C@@H](COP(=O)(N(C)C)N7C[C@@H](COP(=O)(N(C)C)N8C[C@@H](COP(=O)(N(C)C)N9C[C@@H](COP(=O)(N(C)C)N%10C[C@@H](COP(=O)(N(C)C)N%11C[C@@H](COP(=O)(N(C)C)N%12C[C@@H](COP(=O)(N(C)C)N%13C[C@@H](COP(=O)(N(C)C)N%14C[C@@H](COP(=O)(N(C)C)N%15C[C@@H](COP(=O)(N(C)C)N%16C[C@@H](COP(=O)(N(C)C)N%17C[C@@H](COP(=O)(N(C)C)N%18C[C@@H](COP(=O)(N(C)C)N%19C[C@@H](COP(=O)(N(C)C)N%20C[C@@H](COP(=O)(N(C)C)N%21C[C@@H](COP(=O)(N(C)C)N%22C[C@@H](COP(=O)(N(C)C)N%23CCN(C(=O)CCNC(=O)CCCCCNC(=O)[C@H](CCCNC(=N)N)NC(=O)CCCCCNC(=O)[C@H](CCCNC(=N)N)NC(=O)[C@H](CCCNC(=N)N)NC(=O)CCCCCNC(=O)[C@H](CCCNC(=N)N)NC(=O)[C@H](CCCNC(=N)N)NC(=O)CCCCCNC(=O)[C@H](CCCNC(=N)N)NC(=O)[C@H](CCCNC(=N)N)NC(=O)CCCCCNC(=O)[C@@H](N)CCCNC(=N)N)CC%23)O[C@@H](n%23cc(C)c(=O)[nH]c%23=O)C%22)O[C@@H](n%22cnc%23c(N)ncnc%23%22)C%21)O[C@@H](n%21ccc(N)nc%21=O)C%20)O[C@@H](n%20cnc%21c(=O)[nH]c(N)nc%21%20)C%19)O[C@@H](n%19cnc%20c(=O)[nH]c(N)nc%20%19)C%18)O[C@@H](n%18cc(C)c(=O)[nH]c%18=O)C%17)O[C@@H](n%17cnc%18c(=O)[nH]c(N)nc%18%17)C%16)O[C@@H](n%16cc(C)c(=O)[nH]c%16=O)C%15)O[C@@H](n%15cc(C)c(=O)[nH]c%15=O)C%14)O[C@@H](n%14cc(C)c(=O)[nH]c%14=O)C%13)O[C@@H](n%13cnc%14c(=O)[nH]c(N)nc%14%13)C%12)O[C@@H](n%12ccc(N)nc%12=O)C%11)O[C@@H](n%11cc(C)c(=O)[nH]c%11=O)C%10)O[C@@H](n%10ccc(N)nc%10=O)C9)O[C@@H](n9cc(C)c(=O)[nH]c9=O)C8)O[C@@H](n8cc(C)c(=O)[nH]c8=O)C7)O[C@@H](n7cnc8c(=O)[nH]c(N)nc87)C6)O[C@@H](n6cnc7c(N)ncnc76)C5)O[C@@H](n5cnc6c(N)ncnc65)C4)O[C@@H](n4ccc(N)nc4=O)C3)O2)c(=O)[nH]c1=O` (stereo not given in full), the Activity result in the data set on HeLa [1] is listed as “Toxic”; with Vero, “Non-toxic”; with SK-N-MC it was “Non-toxic”; in the data set on HeLa [2], “Non-toxic”. Besides, the result with Poliovirus 1 was inactive.
Turning to `Cc1cn([C@H]2CN(P(=O)(OC[C@@H]3CN(P(=O)(OC[C@@H]4CN(P(=O)(OC[C@@H]5CN(P(=O)(OC[C@@H]6CN(P(=O)(OC[C@@H]7CN(P(=O)(OC[C@@H]8CN(P(=O)(OC[C@@H]9CN(P(=O)(OC[C@@H]%10CN(P(=O)(OC[C@@H]%11CN(P(=O)(OC[C@@H]%12CN(P(=O)(OC[C@@H]%13CN(P(=O)(OC[C@@H]%14CN(P(=O)(OC[C@@H]%15CNC[C@H](n%16cnc%17c(=O)[nH]c(N)nc%17%16)O%15)N(C)C)C[C@H](n%15cc(C)c(=O)[nH]c%15=O)O%14)N(C)C)C[C@H](n%14cc(C)c(=O)[nH]c%14=O)O%13)N(C)C)C[C@H](n%13cnc%14c(N)ncnc%14%13)O%12)N(C)C)C[C@H](n%12cnc%13c(N)ncnc%13%12)O%11)N(C)C)C[C@H](n%11ccc(N)nc%11=O)O%10)N(C)C)C[C@H](n%10cnc%11c(N)ncnc%11%10)O9)N(C)C)C[C@H](n9cc(C)c(=O)[nH]c9=O)O8)N(C)C)C[C@H](n8cnc9c(N)ncnc98)O7)N(C)C)C[C@H](n7cnc8c(=O)[nH]c(N)nc87)O6)N(C)C)C[C@H](n6cc(C)c(=O)[nH]c6=O)O5)N(C)C)C[C@H](n5cnc6c(N)ncnc65)O4)N(C)C)C[C@H](n4cc(C)c(=O)[nH]c4=O)O3)N(C)C)C[C@@H](COP(=O)(N(C)C)N3C[C@@H](COP(=O)(N(C)C)N4C[C@@H](COP(=O)(N(C)C)N5C[C@@H](COP(=O)(N(C)C)N6C[C@@H](COP(=O)(N(C)C)N7C[C@@H](COP(=O)(N(C)C)N8C[C@@H](COP(=O)(N(C)C)N9C[C@@H](COP(=O)(N(C)C)N%10CCN(C(=O)CCNC(=O)CCCCCNC(=O)[C@H](CCCNC(=N)N)NC(=O)CCCCCNC(=O)[C@H](CCCNC(=N)N)NC(=O)[C@H](CCCNC(=N)N)NC(=O)CCCCCNC(=O)[C@H](CCCNC(=N)N)NC(=O)[C@H](CCCNC(=N)N)NC(=O)CCCCCNC(=O)[C@H](CCCNC(=N)N)NC(=O)[C@H](CCCNC(=N)N)NC(=O)CCCCCNC(=O)[C@@H](N)CCCNC(=N)N)CC%10)O[C@@H](n%10cnc%11c(=O)[nH]c(N)nc%11%10)C9)O[C@@H](n9ccc(N)nc9=O)C8)O[C@@H](n8cnc9c(N)ncnc98)C7)O[C@@H](n7ccc(N)nc7=O)C6)O[C@@H](n6ccc(N)nc6=O)C5)O[C@@H](n5ccc(N)nc5=O)C4)O[C@@H](n4cnc5c(N)ncnc54)C3)O2)c(=O)[nH]c1=O` (stereo not given in full), the Activity result was “Toxic” with HeLa [1], “Non-toxic” in the data set with Vero, “Non-toxic” in the data set on SK-N-MC and “Non-toxic” with HeLa [2]. Moreover, the result in the data set with Poliovirus 1 was inactive.

The record behind these values is ChEMBL document CHEMBL1629545, “A morpholino oligomer targeting highly conserved internal ribosome entry site sequence is able to inhibit multiple species of picornavirus” (Antimicrob Agents Chemother, 2008).
